Experimental data from ChEMBL document CHEMBL1145483, “A Candida albicans petite mutant strain with uncoupled oxidative phosphorylation overexpresses MDR1 and has diminished susceptibility to fluconazole and voriconazole” (2007).
≈ marks a conversion by molar mass, not a printed value.

Legend:
Format in all cases: functional
Candida albicans [1] = test: Antimicrobial activity against Candida albicans SC5314 after 24 hrs by broth macrodilution method; settings: SC5314, 24 h
In short: (§1)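 MICs were determined by standard broth macrodilution following the NCCLS M27-A yeast reference method, with readings at 24 h and 48 h. Strains were parental SC5314 and P5, a petite mutant with uncoupled oxidative phosphorylation recovered from SC5314 after serial passage through mouse spleens.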

Candida albicans [2] = test: Antimicrobial activity against Candida albicans P5 after 48 hrs by broth macrodilution method; settings: P5, 48 h; in short: as §1
Candida albicans [3] = test: Antimicrobial activity against Candida albicans SC5314 after 48 hrs by broth macrodilution method; settings: SC5314, 48 h; in short: as §1
Candida albicans [4] = test: Antimicrobial activity against Candida albicans P5 after 24 hrs by broth macrodilution method; settings: P5, 24 h; in short: as §1
Candida albicans [5] = test: Ratio of MIC for Candida albicans P5 mutant to MIC for Candida albicans SC5314
In short: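 The ratio is the P5 MIC divided by the SC5314 MIC, with both MICs obtained by standard broth macrodilution (NCCLS M27-A yeast reference method) and read at 24 h and 48 h. P5 is a petite mutant of SC5314 with uncoupled oxidative phosphorylation.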

Structure (SMILES)	MIC (Candida albicans [1])	MIC (Candida albicans [2])	MIC (Candida albicans [3])	MIC (Candida albicans [4])	Ratio (Candida albicans [5])
CC(=O)N1CCN(c2ccc(OC[C@H]3CO[C@](Cn4ccnc4)(c4ccc(Cl)cc4Cl)O3)cc2)CC1 [KETOCONAZOLE]	0.064 mg/L (≈ 0.12 µM)	0.064 mg/L (≈ 0.12 µM)	0.064 mg/L (≈ 0.12 µM)	0.064 mg/L (≈ 0.12 µM)	
Cc1cc(C)nc(NC(=O)NS(=O)(=O)c2ccccc2C(=O)O)n1 [SULFOMETURON]	10 mg/L (≈ 28.5 µM)	10 mg/L (≈ 28.5 µM)	10 mg/L (≈ 28.5 µM)	10 mg/L (≈ 28.5 µM)	
CCC(C)n1ncn(-c2ccc(N3CCN(c4ccc(OC[C@H]5CO[C@](Cn6cncn6)(c6ccc(Cl)cc6Cl)O5)cc4)CC3)cc2)c1=O (stereo not given in full) [ITRACONAZOLE]	0.016 mg/L (≈ 0.0227 µM)	0.016 mg/L (≈ 0.0227 µM)	0.016 mg/L (≈ 0.0227 µM)	0.016 mg/L (≈ 0.0227 µM)	
C[C@@H]1C[C@@H]([C@H](O)CC2CC(=O)NC(=O)C2)C(=O)[C@@H](C)C1 [CYCLOHEXIMIDE]	400 mg/L (≈ 1420 µM)	800 mg/L (≈ 2840 µM)	400 mg/L (≈ 1420 µM)	400 mg/L (≈ 1420 µM)	
C[C@@H]1[C@H](O)[C@@H](C)/C=C/C=C/C=C/C=C/C=C/C=C/C=C/[C@H](O[C@@H]2O[C@H](C)[C@@H](O)[C@H](N)[C@@H]2O)C[C@@H]2O[C@](O)(C[C@@H](O)C[C@@H](O)[C@H](O)CC[C@@H](O)C[C@@H](O)CC(=O)O[C@H]1C)C[C@H](O)[C@H]2C(=O)O [AMPHOTERICIN B]	0.06 mg/L (≈ 0.0649 µM)	0.125 mg/L (≈ 0.135 µM)	0.125 mg/L (≈ 0.135 µM)	0.06 mg/L (≈ 0.0649 µM)	
OC(Cn1cncn1)(Cn1cncn1)c1ccc(F)cc1F [FLUCONAZOLE]	0.125 mg/L (≈ 0.408 µM)	1 mg/L (≈ 3.27 µM)	0.125 mg/L (≈ 0.408 µM)	1 mg/L (≈ 3.27 µM)	8
CN(C)c1ccc(C(=C2C=CC(=[N+](C)C)C=C2)c2ccc(N(C)C)cc2)cc1.[Cl-] [GENTIAN VIOLET]	0.2 mg/L	0.4 mg/L	0.4 mg/L	0.2 mg/L	
C/C=C/C/C=C/CCC(=O)[C@H]1O[C@H]1C(N)=O [CERULENIN]	2 mg/L (≈ 8.96 µM)	8 mg/L (≈ 35.8 µM)	2 mg/L (≈ 8.96 µM)	4 mg/L (≈ 17.9 µM)	
C[C@H]1CCC/C=C/[C@@H]2C[C@H](O)C[C@H]2[C@H](O)/C=C/C(=O)O1 [BREFELDIN A]	4 mg/L (≈ 14.3 µM)	32 mg/L (≈ 114 µM)	8 mg/L (≈ 28.5 µM)	16 mg/L (≈ 57.1 µM)	
CCCCNC(=O)n1c(NC(=O)OC)nc2ccccc21 [BENOMYL]	20 mg/L (≈ 68.9 µM)	20 mg/L (≈ 68.9 µM)	20 mg/L (≈ 68.9 µM)	20 mg/L (≈ 68.9 µM)	
CC/N=c1\cc2oc3cc(NCC)c(C)cc3c(-c3ccccc3C(=O)OCC)c-2cc1C.Cl [RHODAMINE 6G HYDROCHLORIDE]	8 mg/L	8 mg/L	8 mg/L	8 mg/L	
C[C@@H](c1ncncc1F)[C@](O)(Cn1cncn1)c1ccc(F)cc1F [VORICONAZOLE]	0.004 mg/L (≈ 0.0115 µM)	0.032 mg/L (≈ 0.0916 µM)	0.004 mg/L (≈ 0.0115 µM)	0.032 mg/L (≈ 0.0916 µM)	8
